Source: PubChem
Jurkat tox 60K: cytotoxicity toward Jurkat T cells, primary screen, cytotoxicity control, cell-based, Jurkat E6.1, 60K MLSMR library. Jurkat E6.1 viability, ATP luminescence, 48 h. inhibition, % at 4 µM. actives 1.2% (n = 56,000). AID 463, 2006;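 active = inhibition above the mean inhibition of all tested compounds plus 3 SD, cut at about 28% in these data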
H69AR growth 86K: proliferation blockers of H69AR lung cancer cells, primary screen, cell-based, human, 86K library; actives 6% (n = 85,000); viability, % at 10 µM; H69AR lung tumor viability, ATP luminescence, 72 h; active compounds read low; AID 598, 2007;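 active = viability at or below 40%; inactive = viability above 40%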;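 note: multidrug resistant small cell line overexpressing MRP-1 efflux transporter; 100% = mean luminescence of untreated control wells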
HUVEC prolif 384: inhibitors of HUVEC proliferation, primary screen, cell-based, 384-well; CellTiter-Glo luminescence, 72 h; active compounds read low; viability, % at 10 µM (by protocol); actives 1.1% (n = 86,000); AID 648, 2007;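 active = viability at or below 30%; inactive = viability above 30%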;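 note: 100% = median luminescence of DMSO-only cell control wells on each plate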
Fibroblast inh: antiproliferative effect on LL 47 fibroblasts – human, LL 47 cells, CellTiter-Glo luminescence, primary screen; LL 47 human lung fibroblast viability, ATP luminescence; active compounds read low; viability, % at 10 µM; actives 1.1% (n = 85,000);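 active = viability at or below 50% in the single dose screen; inactive = viability above 50%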;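 note: compound exposure lasted 72 h before the ATP readout; 100% = median luminescence of untreated cell-only wells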
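Test system: LL 47 human lung fibroblasts; Quantity: 1,150 cells/well; Buffer or medium: IMEM plus 15% FBS; Dosing: tenfold compound dosing solution, DMSO at 0.1%; Timing: overnight cell rest, 72 h compound treatment at 37 °C; Detection: ATP-based CellTiter-Glo luminescent readout; Read-out basis: viability percentage against median untreated-cell control; Controls: cell-only wells, no compound.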
Starred values were filed as active, the others as inactive. An excerpt weighted towards active compounds, which were near 6.4% of everything screened.

`CCCCc1ccc(Nc2nc(CCC)cc(=O)[nH]2)cc1` gave Jurkat tox 60K 2.8, H69AR growth 86K 57.7, HUVEC prolif 384 2.5* and Fibroblast inh 75.2.
Screening COc1ccc(/C=N/n2cc(-c3ccc(OC)cc3)nc2N)cc1 returned Jurkat tox 60K 8.4, H69AR growth 86K 25.1*, HUVEC prolif 384 84.3 and Fibroblast inh 93.6.
For COc1ccc(OC)c2c(C)cc(N3CCN(C(=O)c4ccc(Cl)cc4)CC3)nc12 the results were H69AR growth 86K 94.0, HUVEC prolif 384 67.0 and Fibroblast inh 91.2.
Screening CCOC(=O)c1c(C)c(C(=O)NCCOC)c(C)n1CC returned Jurkat tox 60K 17.5, H69AR growth 86K 91.6, HUVEC prolif 384 100.8 and Fibroblast inh 99.0.
Screening COc1ccccc1-c1nnc(Sc2nc([N+](=O)[O-])nn2C)o1 returned H69AR growth 86K 2.8*, HUVEC prolif 384 59.5 and Fibroblast inh 63.8.
`O=C1Nc2ncccc2OC1CCO` (configuration not stated) gave H69AR growth 86K 102.4, HUVEC prolif 384 93.3 and Fibroblast inh 100.8.
`CC1=CC(C)(C)N(C(=O)c2ccccc2)c2ccc(C)cc21` gave H69AR growth 86K 86.4, HUVEC prolif 384 102.7 and Fibroblast inh 95.6.
CCOC(=O)C1=C(C)N=c2s/c(=C3\C(=O)Nc4ccccc43)c(=O)n2C1c1ccc2c(c1)OCO2 (configuration not stated) was read as Jurkat tox 60K -2.1, H69AR growth 86K 27.1*, HUVEC prolif 384 72.5 and Fibroblast inh 91.3.
For COc1ccc(Cn2c(CCC(=O)NCc3ccco3)nc3cccnc32)cc1 the results were Jurkat tox 60K 3.1, H69AR growth 86K 99.6, HUVEC prolif 384 103.8 and Fibroblast inh 99.6.
For CCOC(=O)c1c(C)[nH]c(N=Nc2ccccc2C)c1C the results were H69AR growth 86K 81.5, HUVEC prolif 384 82.0 and Fibroblast inh 90.4.
`C=CCNc1nc(N)c(C(=O)c2ccc3c(c2)OCO3)s1` gave Jurkat tox 60K -4.5, H69AR growth 86K 28.6*, HUVEC prolif 384 101.6 and Fibroblast inh 94.8.
For CC(O)Cn1cnc2c1c(=O)n(C)c(=O)n2C (configuration not stated) the results were H69AR growth 86K 98.7, HUVEC prolif 384 103.4 and Fibroblast inh 101.2.
`Cn1nc([N+](=O)[O-])nc1Oc1ccccc1` gave H69AR growth 86K 96.6, HUVEC prolif 384 88.4 and Fibroblast inh 97.5.
Screening Cc1sc2nc(C(C)Nc3ccccc3N3CCOCC3)[nH]c(=O)c2c1C (configuration not stated) returned Jurkat tox 60K 5.5, H69AR growth 86K 48.9, HUVEC prolif 384 85.7 and Fibroblast inh 92.9.
For CC(Sc1ccsc1[N+](=O)[O-])C(=O)NCCc1ccc(Cl)cc1 (configuration not stated) the results were H69AR growth 86K 98.9, HUVEC prolif 384 95.5 and Fibroblast inh 97.7.
For O=C(CCSc1nnc(-c2ccncc2)o1)Nc1ccccc1Cl the results were H69AR growth 86K 88.0, HUVEC prolif 384 106.1 and Fibroblast inh 97.8.
O=C(Oc1c(CN2CCOCC2)cc(Cl)c2cccnc12)c1ccc(F)cc1 was read as Jurkat tox 60K 22.7, H69AR growth 86K 88.3, HUVEC prolif 384 76.8 and Fibroblast inh 4.5*.
COc1cc(C)nc(N2CCCC(C(=O)Nc3cccc(Cl)c3Cl)C2)n1 (configuration not stated) was read as H69AR growth 86K 11.0*, HUVEC prolif 384 59.8 and Fibroblast inh 70.4.
Screening CC(=O)CCS(=O)(=O)c1ccc(NC(C)=O)cc1 returned H69AR growth 86K 0.2*, HUVEC prolif 384 97.1 and Fibroblast inh 93.3.
For COc1ccc(CCn2nnc(-c3ccc(NC(C)=O)c(Cl)c3)n2)cc1 the results were H69AR growth 86K 95.5, HUVEC prolif 384 81.7 and Fibroblast inh 107.9.
`COC(=O)c1ccccc1NC(=O)Cn1c(-c2nonc2N)nc2ccccc21` gave Jurkat tox 60K 61.1*, H69AR growth 86K 8.2*, HUVEC prolif 384 22.5* and Fibroblast inh 47.0*.
Screening O=c1[nH]c2ccccc2n1CCCSc1cnc2ccccc2n1 returned Jurkat tox 60K -2.6, H69AR growth 86K 38.3*, HUVEC prolif 384 78.9 and Fibroblast inh 94.7.
`COc1cc(OC)cc(C(C(=O)NCc2ccccc2)N(Cc2ccco2)C(=O)c2ccno2)c1` (configuration not stated) gave Jurkat tox 60K -4.0, H69AR growth 86K 92.8, HUVEC prolif 384 86.3 and Fibroblast inh 87.2.
`COc1cccc(C(=O)NCC2CCN(c3ccc(S(=O)(=O)N4CCOCC4)cc3)CC2)c1` gave Jurkat tox 60K 11.4, H69AR growth 86K 29.8*, HUVEC prolif 384 85.7 and Fibroblast inh 91.6.
For CCc1c(C)nc2ncnn2c1N1CCC(C(=O)Nc2ccc(C)cc2)CC1 the results were Jurkat tox 60K 13.7, H69AR growth 86K 35.0*, HUVEC prolif 384 100.7 and Fibroblast inh 99.5.
O=C(CN1CCC(n2nnc3ccccc32)CC1)NCc1cccs1 was read as Jurkat tox 60K 4.9, H69AR growth 86K 92.7, HUVEC prolif 384 112.0 and Fibroblast inh 98.3.
`COc1ccc(Nc2nc(N3CCCCC3)nc(N3CCCCC3)n2)c(OC)c1` gave Jurkat tox 60K -2.9, H69AR growth 86K 85.8, HUVEC prolif 384 96.3 and Fibroblast inh 93.5.
Cc1c(C#N)c2ccccc2n1CC(=O)NCc1ccccc1 was read as H69AR growth 86K 95.9, HUVEC prolif 384 94.8 and Fibroblast inh 93.5.
CCCn1c(N2CCN(CC(=O)NCc3cccs3)CC2)nc2ccccc21 was read as Jurkat tox 60K 0.1, H69AR growth 86K 37.9*, HUVEC prolif 384 101.6 and Fibroblast inh 99.5.
Screening COc1ccc(-c2cc(-c3cccs3)c(C#N)c(SCC(=O)NCc3ccco3)n2)cc1 returned Jurkat tox 60K 14.5, H69AR growth 86K 22.2*, HUVEC prolif 384 51.9 and Fibroblast inh 56.5.
`Cc1ccnc(NC2OC(=O)c3ccccc32)c1` (configuration not stated) gave H69AR growth 86K 91.2, HUVEC prolif 384 98.5 and Fibroblast inh 99.0.
For CC1=C(C#N)c2nc(N)c(C#N)c(C)c2/C1=C\c1ccccc1 the results were Jurkat tox 60K 0.9, H69AR growth 86K 1.6*, HUVEC prolif 384 13.2* and Fibroblast inh 8.1*.
Screening COc1cc(-c2nnc(Sc3ccc(C(F)(F)F)cc3[N+](=O)[O-])o2)cc(OC)c1OC returned H69AR growth 86K 1.0*, HUVEC prolif 384 72.0 and Fibroblast inh 83.0.
For CCOc1ccc2[nH]c(=O)c(CN(Cc3ccco3)C(=O)c3ccc(Br)cc3)cc2c1 the results were Jurkat tox 60K -8.4, H69AR growth 86K 19.0*, HUVEC prolif 384 57.5 and Fibroblast inh 66.0.
